Results from ChEMBL document CHEMBL2146377, “Rational design of 4-aryl-1,2,3-triazoles for indoleamine 2,3-dioxygenase 1 inhibition” (J Med Chem, 2012).
Active and inactive are the calls of the source. The calls are words filed in the database; no cut-off is given here.

How the values were obtained:
[1] = physchem; settings: pH 2
[2] = Dissociation constant, pKa of the compound at pH 11 to 12 by spectrophotometric analysis; assay type: physicochemical
[3] = target: Tryptophan 2,3-dioxygenase (Homo sapiens, UniProt P48775); experiment: Inhibition of human TDO transfected in mouse P815B clone 19 cells by HPLC analysis; assay type: cell-based
Tryptophan 2,3-dioxygenase (Homo sapiens, UniProt P48775), sequence (P48775 whole entry): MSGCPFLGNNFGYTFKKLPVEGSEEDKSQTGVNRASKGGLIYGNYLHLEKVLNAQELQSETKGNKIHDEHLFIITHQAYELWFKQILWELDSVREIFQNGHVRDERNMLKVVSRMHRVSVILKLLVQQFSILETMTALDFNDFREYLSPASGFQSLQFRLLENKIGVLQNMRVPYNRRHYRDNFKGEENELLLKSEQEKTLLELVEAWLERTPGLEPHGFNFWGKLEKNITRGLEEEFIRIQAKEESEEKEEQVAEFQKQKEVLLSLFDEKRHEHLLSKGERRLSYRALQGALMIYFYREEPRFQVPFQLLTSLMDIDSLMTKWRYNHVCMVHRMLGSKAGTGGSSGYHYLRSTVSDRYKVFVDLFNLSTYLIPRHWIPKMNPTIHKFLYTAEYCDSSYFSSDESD

[4] = target: Indoleamine 2,3-dioxygenase 1 (Mus musculus, UniProt P28776); experiment: Inhibition of mouse IDO1 in P815 clone 6 cells by HPLC analysis; assay type: cell-based
Indoleamine 2,3-dioxygenase 1 (Mus musculus, UniProt P28776), sequence (P28776 whole entry): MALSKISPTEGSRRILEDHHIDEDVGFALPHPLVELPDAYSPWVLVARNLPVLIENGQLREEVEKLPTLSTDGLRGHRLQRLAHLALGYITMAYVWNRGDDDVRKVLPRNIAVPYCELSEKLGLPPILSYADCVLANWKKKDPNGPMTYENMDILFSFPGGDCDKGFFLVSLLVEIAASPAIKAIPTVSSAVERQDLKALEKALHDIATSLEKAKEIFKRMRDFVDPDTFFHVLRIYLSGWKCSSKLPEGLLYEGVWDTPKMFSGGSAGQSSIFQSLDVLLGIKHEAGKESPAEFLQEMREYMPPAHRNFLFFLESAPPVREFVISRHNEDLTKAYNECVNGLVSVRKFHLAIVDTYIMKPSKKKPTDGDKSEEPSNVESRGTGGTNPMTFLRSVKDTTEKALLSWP
How it was run: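 Murine mastocytoma P815 stably transfected cells were used: P815-mIDO1 clone 6 for mouse IDO1 and P815B-hIDO1 clone 6 for human IDO1. Cells with inhibitor were incubated at 37 °C until under 50% of tryptophan was consumed, as tracked in control wells by pDMAB absorbance at 480 nm. Supernatant was TCA-precipitated, and tryptophan and kynurenine were quantified by C18 HPLC. Values are the mean of ≥2 independent assays.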

[5] = tested on: HepG2; experiment: Cytotoxicity against human HepG2 cells after 24 hrs by MTS-PMS assay; assay type: functional; settings: HepG2, 24 h, read-out: LD50 (the source's name)
How it was run: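 Hep G2 cells (2 × 10⁴ per well) in IMDM with 10% FCS exposed to compound titrated 0.001–100 μM for 24 h at 37 °C; living cells counted by MTS/PMS assay; LD₅₀ reported as mean of at least two independent assays with standard deviation.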

[6] = target: T1, Indoleamine 2,3-dioxygenase 1 (Homo sapiens, UniProt P14902); experiment: Inhibition of human IDO1 transfected in HEK293 clone 6 cells by HPLC analysis; assay type: cell-based
Target sequence in this assay (P14902 whole entry, looked up): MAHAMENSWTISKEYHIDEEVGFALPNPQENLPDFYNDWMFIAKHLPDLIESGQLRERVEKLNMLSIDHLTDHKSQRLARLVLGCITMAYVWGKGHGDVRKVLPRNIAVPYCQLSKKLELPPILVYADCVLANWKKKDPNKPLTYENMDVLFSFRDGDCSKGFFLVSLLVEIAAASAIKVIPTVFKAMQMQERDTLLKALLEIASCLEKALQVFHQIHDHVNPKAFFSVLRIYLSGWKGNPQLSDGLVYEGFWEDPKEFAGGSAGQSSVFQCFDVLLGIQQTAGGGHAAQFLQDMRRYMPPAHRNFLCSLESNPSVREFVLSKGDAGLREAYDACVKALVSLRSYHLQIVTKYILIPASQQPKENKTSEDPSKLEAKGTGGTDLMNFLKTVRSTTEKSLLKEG

[7] = target: Tryptophan 2,3-dioxygenase (Mus musculus, UniProt P48776); experiment: Inhibition of mouse TDO in P815 clone 12 cells by HPLC analysis; assay type: cell-based
Tryptophan 2,3-dioxygenase (Mus musculus, UniProt P48776), sequence (P48776 whole entry): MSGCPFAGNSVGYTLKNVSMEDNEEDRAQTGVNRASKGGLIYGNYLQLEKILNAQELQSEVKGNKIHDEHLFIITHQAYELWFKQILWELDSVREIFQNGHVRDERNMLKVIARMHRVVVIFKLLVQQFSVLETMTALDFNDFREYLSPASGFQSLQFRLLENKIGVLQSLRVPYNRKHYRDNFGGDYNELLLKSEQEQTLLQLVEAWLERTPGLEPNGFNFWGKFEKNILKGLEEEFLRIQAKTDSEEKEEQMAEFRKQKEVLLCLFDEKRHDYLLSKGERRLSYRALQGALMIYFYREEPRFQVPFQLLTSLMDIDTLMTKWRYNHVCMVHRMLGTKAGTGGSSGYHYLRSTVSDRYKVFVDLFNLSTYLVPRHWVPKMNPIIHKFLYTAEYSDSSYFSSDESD

[8] = target: T1, Indoleamine 2,3-dioxygenase 1; settings: at 1 mM
Target sequence in this assay (P14902 whole entry, looked up): as the sequence (P14902 whole entry, looked up) above

[9] = target: T1, Indoleamine 2,3-dioxygenase 1; experiment: Inhibition of human IDO1 transfected in mouse P815B clone-6 cells by HPLC analysis; assay type: cell-based
Target sequence in this assay (P14902 whole entry): as the sequence (P14902 whole entry, looked up) above

[10] = target: T1, Indoleamine 2,3-dioxygenase 1; experiment: Inhibition of human recombinant N-terminal His-tagged IDO1 (Ala2 to Gly403) overexpressed in Escherichia coli BL21 at pH 6.5 after 60 mins by HPLC analysis
Target sequence in this assay (P14902 whole entry): as the sequence (P14902 whole entry, looked up) above

Row | Structure (SMILES) | pKa [1] | pKa [2] | IC50 [3] | IC50 [4] | CC50 [5] | inhibition [6] | IC50 [7] | inhibition [8] | IC50 [9] | IC50 [10]
1 | c1c[nH]nn1 | 9.26 | 1.17 |  |  |  |  |  |  |  | 
2 | c1nc[nH]n1 [1,2,4-TRIAZOLE] | 10.3 | 2.19 |  |  |  |  |  |  |  | 
3 | c1ccc(-c2cnn[nH]2)cc1 | 8.62 | 0.4 | > 100 µM | 0.18 µM | > 100 µM | Active | > 100 µM |  |  | 
4 | c1ccc(-c2c[nH]cn2)cc1 | 13.4 | 6.1 |  |  |  |  |  |  |  | 
5 | COc1ccccc1-c1c[nH]nn1 | 8.99 |  | > 100 µM | 20 µM | > 100 µM | Active | > 100 µM | inactive | > 100 µM | 
6 | c1ccc(-c2nc[nH]n2)cc1 | 9.29 | 2.05 |  |  |  |  |  | inactive |  | 
7 | Clc1ccc(Cl)c(-c2c[nH]nn2)c1 | 8.17 |  | > 100 µM | 0.15 µM | > 100 µM | Active | > 100 µM |  | 34 µM | 6.4 µM
8 | Clc1cccc(-c2c[nH]nn2)c1 | 8.32 |  | > 100 µM | 0.02 µM | > 100 µM | Active | > 100 µM |  | 0.62 µM | 1.2 µM
